# High-throughput results as filed in PubChem BioAssay.
# SUMO1-SIM PPI – modulators of human SUMO1-mediated protein-protein interactions. P63165. SUMO1 binding to a labelled peptide, TR-FRET, 1 h. inhibition, % at 20 µM. 360,000 tested, 0.33% active; in the data active means inhibition above about 37%
# CSN inh – blocks human CSN-mediated cullin deneddylation; Q92905; Purified CSN, SCF-Nedd8-OG deneddylation, fluorescence polarization; inhibition, % at 12.5 µM; 360,000 tested, 0.38% active;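 active means pattern-corrected inhibition above about 35%, with an unprinted fluorescence ratio check between 0.5 and 1.5, limit read from the data, passing the limit was not always enough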;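 further: 0% = enzyme with substrate and 100% = substrate without enzyme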
#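 Material: purified human Csn5 enzyme expressed in HEK293T cells / Medium: Tris buffer pH 7.5, NaCl, DTT, Tween-20, trehalose, ovalbumin / Compound dosing: 12.5 µM single point / Schedule: 90 min incubation of compound, enzyme and substrate at room temperature / Signal: fluorescence polarization of the substrate / Control set: no-enzyme wells high, enzyme-with-substrate wells low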
# MT1-MMP act inh – inhibitors of human MT1-MMP activation. HT1080 RFP-PRO-GFP cells, GFP/RFP ratio fluorescence, overnight; percent of plate control window, DMSO zero. GFP/RFP ratio change, % at 20 µM. P50281. AID 651647. 360,000 tested, 0.061% active;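 active means GFP/RFP ratio change of at least 30% with cell ATP level not reduced by more than half and red fluorescence within 50% of control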
#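 Material: RFP-PRO-GFP reporter HT1080 cells. Dosing: single-point 20 µM compound, 1% DMSO. Controls: DMSO and RFP-L50D-GFP cell wells. Timing: cells overnight before dosing, compound overnight, 37 °C, 5% CO2. Measure: GFP/RFP fluorescence ratio.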
# DNMT1 inh – blocks human DNA methyltransferase DNMT1. AID 588458. DNMT1 molecular beacon, Hinp1I cleavage, fluorescence. 360,000 tested, 0.83% active. inhibition (reported as % activation of signal), % at 10 µM; in the data active means inhibition above about 50%
# SKN-1 block – blocks SKN-1 activity in C. elegans. C. elegans VP596 Pgst-4::GFP/RFP ratio, acrylamide-induced, 24 h. inhibition, % at 21.8 µM. 360,000 tested, 0.49% active;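 active means interference check ratio from 0.5 to 1.5 plus GFP to RFP signal ratio inhibition reaching or exceeding a fixed threshold, cut at about 30% in these data, passing the limit was not always enough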
# Rpn11 inh – inhibitors of human proteasome Rpn11; O00487; human 26S proteasome, Ub4-pepOG fluorescence polarization; 20S core pre-blocked with epoxomicin; inhibition, % at 20 µM; 360,000 tested, 0.59% active; AID 588493;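 active means inhibition at 20 µM, scaled to each plate's controls, above about 33%, limit read from the data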
# Rpn11 confirm – confirmation of human proteasome Rpn11 inhibitors; shares compounds with Rpn11 inh; purified human 26S proteasome, Ub4-pepOG fluorescence polarization; proteasome pretreated with epoxomicin; inhibition, % at 20 µM; 1,900 tested, 29% active
# MMP-2 counter – blocks human MMP-2, flagging nonselective RPN11 hits. inhibition, % at 20 µM. 1,900 tested, 4% active. shares compounds with Rpn11 inh. recombinant MMP-2, FRET peptide cleavage fluorescence;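 further: human MMP-2 activated beforehand with APMA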
# Thrombin FP – thrombin (bovine) inhibition counter-screen; shares compounds with Rpn11 inh; bovine thrombin cleavage of Ub4-pepOG, fluorescence polarization; inhibition, % at 20 µM; 1,900 tested, 13% active;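 active means mean inhibition at least 40% at 20 µM, or signal 3 deviations below plate average, so some actives read negative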;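 further: plate controls were thrombin with DMSO for no effect and buffer wells lacking thrombin for full effect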
# Target sequence (P00735 whole entry, looked up): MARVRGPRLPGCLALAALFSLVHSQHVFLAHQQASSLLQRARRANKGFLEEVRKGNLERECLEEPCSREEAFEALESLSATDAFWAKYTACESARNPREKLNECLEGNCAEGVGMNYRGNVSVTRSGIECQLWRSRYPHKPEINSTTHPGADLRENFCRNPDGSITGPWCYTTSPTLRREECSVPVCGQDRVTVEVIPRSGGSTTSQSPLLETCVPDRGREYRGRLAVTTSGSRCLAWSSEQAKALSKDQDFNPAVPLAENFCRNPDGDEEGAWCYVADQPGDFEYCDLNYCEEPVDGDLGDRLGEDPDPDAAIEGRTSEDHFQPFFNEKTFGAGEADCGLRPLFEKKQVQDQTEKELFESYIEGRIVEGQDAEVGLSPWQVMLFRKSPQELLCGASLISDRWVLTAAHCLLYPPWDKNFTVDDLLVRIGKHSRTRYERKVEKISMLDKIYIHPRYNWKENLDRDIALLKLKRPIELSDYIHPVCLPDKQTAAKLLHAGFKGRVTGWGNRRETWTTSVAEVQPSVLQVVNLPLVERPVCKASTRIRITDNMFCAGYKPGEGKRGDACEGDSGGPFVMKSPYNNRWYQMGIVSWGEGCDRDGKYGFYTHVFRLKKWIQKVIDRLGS
# Numbers without * were called inactive; x = no result given; + = active, no number. Hits are enriched below; roughly 2.3% of the tested compounds scored in any of these assays. Unless noted, no stated cut-off is given here; in the data, active means inhibition above about 40%; inactive means the rest.
SMILES,SUMO1-SIM PPI,CSN inh,MT1-MMP act inh,DNMT1 inh,SKN-1 block,Rpn11 inh,Rpn11 confirm,MMP-2 counter,Thrombin FP
Nc1ccc(-c2nc3ccccc3o2)cc1,3,9,-18,-5,26,41*,18,7,2
COc1ccccc1Cc1c(-c2cccc(Cl)c2)nc2ccc(Br)cn12,-5,15,-9,14,9,61*,50*,0,36
CCCCC1CC2=C(C(=O)OC(C)(C)O2)C(c2ccc(Cl)cc2)O1 (stereo not drawn),5,3,-1,8,0,0,x,x,x
O=C(N/N=C/c1ccccc1C(F)(F)F)c1ccc2nc[nH]c2c1,-7,1,3,0,-1,5,x,x,x
NC(CSC1(c2cccc3ccccc23)c2ccccc2-c2ccccc21)C(=O)O (stereo not drawn),17,4,1,35,7,11,x,x,x
CC(=O)c1cccc(S(=O)(=O)N2CCN(c3nc4cc(C)cc(C)c4cc3C#N)CC2)c1,-92,11,-3,-9,11,43*,1,-21,-11
O=C(Nc1ccc(-c2nc3cc(Cl)ccc3c(=O)o2)cc1)c1ccco1,35,13,-1,2,5,50*,-6,-21,-25
CCOCc1nc(N)nc(N)c1-c1cccc(Cl)c1,21,-2,4,4,-2,2,x,x,x
COc1cccc(-c2cc3nc(NCc4ccc(C)cc4C)n(C)c(=O)c3s2)c1,-7,2,-6,-24,4,9,x,x,x
O=Cc1sc(Nc2ccccc2)nc1Cl,-9,25,-48,1,3,76*,60*,5,30
CCCNC(=O)OC1CC2CC1[C@H]1CCCCN1C2=O (stereo partly drawn),-1,0,4,x,6,x,x,x,x
COc1ccc2c(c1)c1nc3ccccc3nc1n2CCn1c(=O)oc2ccccc21,-2,4,-20,2,3,4,x,x,x
CCc1ccc(C(=O)NNc2cc(Cl)cc(Cl)c2)cc1,0,-1,2,9,-1,1,x,x,x
CCC12CC1(C(=O)OC)C(=O)N1CCc3c([nH]c4ccccc34)C12 (stereo not drawn),-2,-5,5,-3,6,2,x,x,x
COc1cccc(-c2cccc(-c3nc(C(=O)NCc4ccc(Oc5ccccc5)cc4)cc4c3[C@H](CCO)N(S(=O)C(C)(C)C)C4)c2)c1 (stereo partly drawn),-31,5,1,-40,10,9,x,x,x
Cc1ccccc1N1C(=O)C(Cc2ccc(F)cc2)S/C1=C(\C#N)C(N)=O (stereo not drawn),1,3,-121,-1,-9,45*,6,-12,0
O=C1CSC(=S)N1N=Cc1c[nH]c2ccc(Br)cc12,4,6,-3,-42,15,61*,25,20,17
CSc1nc(-c2ccco2)cc(C(F)(F)F)c1C#N,-2,-1,-2,1,7,134*,-2,-29,5
CCc1ccc(C(=O)NNc2ccc(Cl)cc2)cc1,5,-2,4,-1,7,37*,-4,-22,-9
O=C1OC(c2cccs2)=N/C1=C\c1ccc(-c2cccc(Cl)c2)o1,5,17,4,7,7,48*,5,-5,10
O=[N+]([O-])c1ccc(Cl)c(S(=O)(=O)Nc2ccc(-c3ccc(N4CCOCC4)nn3)cc2)c1,-28,4,6,2,4,-5,x,x,x
O=S1(=O)N[C@@H](Cc2ccccc2)COc2cc(N3CCN(Cc4ccccc4F)CC3)ccc21,2,-4,3,x,-2,x,x,x,x
COc1ccc(Cc2nc3ccccc3n2CC(=O)N/N=C/c2ccc(O)cc2)cc1OC,-10,1,1,-3,5,-3,x,x,x
Cc1cc(C)nc(NC(C)(C)C(=O)O)n1,1,-1,-4,0,14,71*,-9,3,-5
CC(=O)c1ccc(N2CCN(C(=O)c3ccc(S(=O)(=O)NCc4ccco4)cc3)CC2)cc1,4,-1,6,-1,23,-7,x,x,x
SMILES,SUMO1-SIM PPI,CSN inh,MT1-MMP act inh,DNMT1 inh,SKN-1 block,Rpn11 inh,Rpn11 confirm,MMP-2 counter,Thrombin FP
C=CCn1nc([N+](=O)[O-])nc1Sc1cccc2cccnc12,-11,-14,-4,-21,5,67*,28,3,-15
O=C(NC1CCCC1)C(C1CC1)n1c(C2CC2)nc2ccccc21 (stereo not drawn),2,-3,4,x,7,x,x,x,x
CN=C1S/C(=C\c2ccc(O)c(OC)c2)C(=O)N1C,-33,7,-5,-1,2,12,x,x,x
Oc1ccc(N=Nc2nc(-c3ccccc3)c(-c3ccccc3)[nH]2)cc1,-41,15,9,-24,11,55*,34,-10,32
O=C(Nc1ccnc(=O)[nH]1)c1sc2ccccc2c1Cl,-16,8,-5,1,-4,41*,3,16,-8
CCOC(=O)c1sc(N2C(=O)C(O)=C(C(=O)c3ccco3)C2c2cccc(Cl)c2)nc1C (stereo not drawn),-6,2,-1,2,13,55*,15,39,5
NC(c1csc(Nc2ccccn2)n1)C1CCCCC1 (stereo not drawn),-1,2,-6,5,8,-2,x,x,x
O=C1N/C(=N/NC(=O)c2cccc3ccccc23)S/C1=C\c1ccccc1OCc1ccccc1,2,6,-3,48,9,45*,20,21,13
Cc1ccccc1C(=O)NCCN1CCC(n2c(=O)[nH]c3ccccc32)CC1,3,-2,0,x,6,x,x,x,x
Cc1ccc(C(=O)N/N=C/c2c(O)ccc3ccccc23)cn1,-7,23,-57,3,-7,122*,23,-43,3
O=C(NN1C(=O)/C(=C/c2ccc(O)cc2)SC1=S)c1ccccc1O,-39,101,-12,-2,-1,x,x,x,x
CCOc1nc2cnccc2n(CC(=O)Nc2ccccc2C(=O)OC)c1=O,3,1,-2,-3,-2,70*,3,-5,2
N#CC(=Cc1ccncc1)c1ccccc1,-34,1,0,2,23,1,x,x,x
